This passage reports Activity and Ratio results from ChEMBL document CHEMBL1143649, “New clerodane diterpenoids from Laetia procera (Poepp.) Eichler (Flacourtiaceae), with antiplasmodial and antileishmanial activities” (Bioorg Med Chem Lett, 2005).

The test system of data set [1] is MCF7. The experiment in a line: Cytotoxic activity against human MCF-7 cells. It counts as cell-based.
Data set [2] relates to MCF7. Kind of data set: Ratio of cytotoxic activity against human MCF-7 cells to that of antiplasmodial activity against Plasmodium falciparum FcB1. In kind it is functional. An outline of the steps:
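Cytotoxic activity on the MCF7 human tumour line divided by antiplasmodial activity on P. falciparum FcB1.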

The test system of data set [3] is Plasmodium falciparum. The experiment in a line: Antiplasmodial activity for Plasmodium falciparum F32. It counts as functional. An outline of the steps:
(§1)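 Tested against P. falciparum strains FcB1 and F32, with chloroquine as the positive control. Values are means ± SD from independent experiments.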

Data set [4] has as its system Plasmodium falciparum. Kind of data set: Antiplasmodial activity for Plasmodium falciparum FcB1. In kind it is functional. An outline of the steps:
as §1

Data set [5] relates to Leishmania amazonensis. The experiment in a line: Antileishmanial activity against leishmania amazonensis promastigotes stage. It counts as functional.
The test system of data set [6] is Leishmania amazonensis. The experiment in a line: Antileishmanial activity against leishmania amazonensis axenic amastigotes stage. In kind it is functional.

On to `C=C/C(C)=C/C[C@]1(C)[C@H](C)C[C@H](OC)[C@@]2(C=O)C(C=O)=C[C@H](OC(=O)C(C)CC)C[C@@H]12` (some centres not stated), for which the Activity with MCF7 [1] was 9.6 µM; in the data set with Plasmodium falciparum [3], 6.04 µM; in the data set on Plasmodium falciparum [4], 3.79 µM; in the data set on Leishmania amazonensis [5], 50.9 µM; in the data set on Leishmania amazonensis [6] it was 30.3 µM. Further, the Ratio with MCF7 [2] is reported as 2.7.

For `C=C/C(C)=C/C[C@]1(C)[C@H](C)C[C@H](O)[C@@]23C(=C[C@H](OC(=O)C(C)CC)C[C@@H]12)C(OC(C)=O)OC3OC(C)=O` (some centres not stated), the Activity came out at 1.54 µM with MCF7 [1]; 0.62 µM with Plasmodium falciparum [3]; 0.54 µM in the data set on Plasmodium falciparum [4]; 11.1 µM in the data set on Leishmania amazonensis [5]; 5.98 µM with Leishmania amazonensis [6]. Also, the Ratio in the data set with MCF7 [2] stood at 2.2.

`C=C/C(C)=C/C[C@]1(C)[C@H](C)C[C@H](OC)[C@@]23C(=C[C@H](OC(=O)C(C)CC)C[C@@H]12)C(OC(C)=O)OC3OC(C)=O` (some centres not stated): the Activity was found to be 4.38 µM in the data set on MCF7 [1]; 0.58 µM in the data set with Plasmodium falciparum [3]; 0.66 µM in the data set with Plasmodium falciparum [4]; 10.9 µM in the data set with Leishmania amazonensis [5]; 47.4 µM with Leishmania amazonensis [6]. For the same compound, the Ratio with MCF7 [2] came out at 6.8.

As to `C=C/C(C)=C/C[C@]1(C)[C@H](C)C[C@H](O)[C@@]23C(=C[C@@H](OC(=O)C(C)CC)C[C@@H]12)C(OC(C)=O)OC3OC(C)=O` (some centres not stated), the Activity amounted to 0.85 µM in the data set with MCF7 [1]; 0.57 µM in the data set with Plasmodium falciparum [3]; 0.59 µM in the data set with Plasmodium falciparum [4]; 11 µM with Leishmania amazonensis [5]; 10.5 µM with Leishmania amazonensis [6]. In the data set with MCF7 [2], the Ratio is on record as 1.3.

As for `C=C/C(C)=C/C[C@]1(C)[C@H](C)C[C@H](OC(=O)c2ccccc2)[C@@]23C(=C[C@H](OC(=O)C(C)CC)C[C@@H]12)C(OC(C)=O)OC3OC(C)=O` (some centres not stated), the Activity with MCF7 [1] is 27.3 µM; in the data set on Plasmodium falciparum [3], 4.66 µM; in the data set on Plasmodium falciparum [4] it was 5.35 µM; in the data set with Leishmania amazonensis [5] it was more than 200 µM; in the data set on Leishmania amazonensis [6] it was more than 200 µM. Also, the Ratio in the data set with MCF7 [2] was 4.6.

Take `CCCCCCCC/C=C\CCCCCC[C@@H]1C(=O)O[C@@H](C)[C@H]1O`: the Activity with MCF7 [1] is 65.9 µM; in the data set with Plasmodium falciparum [3], 57.6 µM; in the data set on Plasmodium falciparum [4], 27.5 µM; in the data set with Leishmania amazonensis [5], 111 µM; with Leishmania amazonensis [6], 129 µM. Further, the Ratio with MCF7 [2] amounted to 2.1.

As to `C=C/C(C)=C/C[C@]1(C)[C@H](C)C[C@H](OC(=O)c2ccccc2)[C@@]23C(=C[C@H](OC(=O)C(C)C)C[C@@H]12)C(OC(C)=O)OC3OC(C)=O` (some centres not stated), the Activity with MCF7 [1] was 17.8 µM; in the data set on Plasmodium falciparum [3] it was 4.44 µM; with Plasmodium falciparum [4] it was 6.08 µM; in the data set on Leishmania amazonensis [5] it was more than 200 µM; in the data set on Leishmania amazonensis [6] it was more than 200 µM. For the same compound, in the data set with MCF7 [2], the Ratio came to 3.1.

With `C[C@@H]1[C@H](O)[C@@H](C)/C=C/C=C/C=C/C=C/C=C/C=C/C=C/[C@H](O[C@@H]2O[C@H](C)[C@@H](O)[C@H](N)[C@@H]2O)C[C@@H]2O[C@](O)(C[C@@H](O)C[C@@H](O)[C@H](O)CC[C@@H](O)C[C@@H](O)CC(=O)O[C@H]1C)C[C@H](O)[C@H]2C(=O)O` [AMPHOTERICIN B], the Activity with Leishmania amazonensis [5] and in the data set with Leishmania amazonensis [6] was 0.3 µM in each case.

Take `CCN(CC)CCCC(C)Nc1ccnc2cc(Cl)ccc12` (configuration not stated) [CHLOROQUINE]: the Activity with Plasmodium falciparum [3] is 0.06 µM; with Plasmodium falciparum [4], 0.145 µM.

In the data set with MCF7 [1], `COc1cccc2c1C(=O)c1c(O)c3c(c(O)c1C2=O)C[C@@](O)(C(=O)CO)C[C@@H]3O[C@H]1C[C@H](N)[C@H](O)[C@H](C)O1` [DOXORUBICIN] returned an Activity of 0.4 µM.
